Screens deposited in PubChem BioAssay by several laboratories.
Calb biofilm kill = clotrimazole potentiators killing C. albicans biofilm, primary screen, 4-compound mixtures. C. albicans biofilm persisters + clotrimazole, fluorescence viability; primary screen in compound mixtures of four per well. 120,000 tested, 0.02% active. AID 1242, 2008. inhibition, % at 7.6 µM;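 active = inhibition above 30.3% in the primary screen of four-compound pools, then above 30% when the compound was retested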;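 also: compounds exposed to preformed 24 h biofilms for 48 h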
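Probe or stimulus – Clotrimazole 50 µg/mL co-treatment · System – C. albicans biofilms · Schedule – 24 h biofilm formation, then 48 h compound exposure, 37 °C · Evaluation – percent inhibition of biofilm viability · Technique – 2-h Alamar Blue fluorescence, 535/590 nm excitation/emission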
Hck Nef HTS = inhibitors of Nef-activated human Hck kinase, primary screen, biochemical, Z-Lyte FRET, 384-well, Hck-YEEI | AID 463187, 2010 | 220,000 tested, 0.68% active | Recombinant Hck-YEEI plus Nef, Z-Lyte FRET kinase assay | inhibition, % at 20 µM | Tyrosine-protein kinase HCK (Homo sapiens), P08631;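 active = Hck-Nef kinase inhibition above about 50%, limit read from the data; inactive = inhibition below that limit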
Target sequence (P08631 whole entry, looked up): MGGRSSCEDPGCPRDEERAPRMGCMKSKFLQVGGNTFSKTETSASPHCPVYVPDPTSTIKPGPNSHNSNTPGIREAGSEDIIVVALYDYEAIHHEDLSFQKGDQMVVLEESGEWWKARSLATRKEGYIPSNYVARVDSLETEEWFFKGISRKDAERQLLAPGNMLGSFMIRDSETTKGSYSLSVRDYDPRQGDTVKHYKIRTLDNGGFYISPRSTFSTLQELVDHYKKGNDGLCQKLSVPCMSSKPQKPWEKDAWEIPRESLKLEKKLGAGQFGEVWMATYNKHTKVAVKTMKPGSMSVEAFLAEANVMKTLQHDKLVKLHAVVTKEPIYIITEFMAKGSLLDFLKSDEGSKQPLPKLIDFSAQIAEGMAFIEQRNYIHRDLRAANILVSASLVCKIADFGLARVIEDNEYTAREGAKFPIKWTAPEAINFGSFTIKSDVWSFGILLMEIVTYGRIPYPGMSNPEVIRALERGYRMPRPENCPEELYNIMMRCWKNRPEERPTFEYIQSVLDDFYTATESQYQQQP
p47phox inh = p47phox/p22phox peptide binding inhibitors, primary screen, biochemical, uHTS, NADPH oxidase regulatory subunit. Neutrophil cytosol factor 1 (Homo sapiens), P14598. fluorescence polarization, 2 h. inhibition, % at 24.7 µM. 220,000 tested, 0.53% active. AID 1274, 2008;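 active = inhibition above about 30%, limit read from the data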
Arbovirus anti = antivirals against arbovirus infection, primary screen, cell-based, full library, 10K replicate subset; arbovirus infection cell-based antiviral screen; inhibition, % at 10 µM; 200,000 tested, 0.37% active; in the data active = inhibition above about 30%
WT yeast gro inh = growth inhibition of WT strain, primary screen, mitochondrial fusion inhibitor project, WT and mutant strains, chemical genetic | mitochondrial fusion phenotypic screen | inhibition, % at 10 µM | 190,000 tested, 2.1% active; in the data active = inhibition above about 58%; tested in S. cerevisiae
RAM network inh = inhibitors of the yeast RAM network, primary screen, dse1pr::URA3 reporter, 5-FOA selection; S. cerevisiae dse1pr::URA3 reporter, 5-FOA growth OD615, 2 d; analog-sensitive cbk1-as2 kinase mutant strain; 190,000 tested, 1.8% active; inhibition, % at 50 µM;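 active = inhibition above a set limit, 3 SD over mean compound inhibition, cut at about 8.4% in these data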;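 also: inhibition rescues growth on 5-FOA so higher OD means more RAM inhibition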
A number is an active result. Hits are enriched below; roughly 4.6% of the tested compounds scored in any of these assays.

`CC(C)(C)NC(=S)Nc1ccc(Nc2ccccc2)cc1` gave Hck Nef HTS inactive, p47phox inh inactive, Arbovirus anti inactive, WT yeast gro inh 73 and RAM network inh inactive.
For C[N+]1(CC(=O)Nc2ccc(F)cc2)CCN(C(=O)c2ccco2)CC1 the results were Hck Nef HTS inactive, p47phox inh inactive, Arbovirus anti inactive, WT yeast gro inh 67 and RAM network inh inactive.
CCOC(=O)C1=CN(Cc2ccc(OC)cc2)C=C(C(=O)OCC)C1c1cccs1 was read as Calb biofilm kill inactive, Hck Nef HTS 58, p47phox inh inactive, Arbovirus anti inactive, WT yeast gro inh inactive and RAM network inh 10.
`COc1ccc(-n2c(SCC3OCCO3)nc3c(sc(=S)n3-c3ccccc3)c2=O)cc1OC` gave Calb biofilm kill inactive, Hck Nef HTS inactive, p47phox inh inactive, Arbovirus anti inactive, WT yeast gro inh inactive and RAM network inh 8.6.
For Cc1ccc2nc(Cl)c(/C=N/NC(=O)c3ccccc3O)cc2c1 the results were Calb biofilm kill inactive, Hck Nef HTS inactive, p47phox inh inactive, Arbovirus anti inactive, WT yeast gro inh 62 and RAM network inh inactive.
CC(=O)n1cc([C@@H]2C=C(C(=O)NCc3ccccc3)O[C@H](OCc3ccc(CO)cc3)C2)c2ccccc21 was read as Calb biofilm kill inactive, Hck Nef HTS inactive and p47phox inh inactive.
`CCOC(=O)c1ccc(NC(=O)CCc2nc(-c3ccccc3Cl)no2)cc1` gave Hck Nef HTS inactive, p47phox inh inactive, Arbovirus anti inactive, WT yeast gro inh inactive and RAM network inh inactive.
Screening COc1cc(CNc2ccc(CNc3ncn[nH]3)cc2)ccc1OCC(=O)NC(C)(C)C returned Calb biofilm kill inactive, Hck Nef HTS inactive, p47phox inh inactive, Arbovirus anti inactive, WT yeast gro inh inactive and RAM network inh inactive.
`CN(C)CCCN(C(=O)CCOc1ccccc1)c1nc2c(F)cccc2s1` gave Calb biofilm kill inactive, Hck Nef HTS inactive, p47phox inh inactive, Arbovirus anti inactive, WT yeast gro inh inactive and RAM network inh inactive.
Screening Clc1ccc(CNc2nc(CN3CCOCC3)nc3scc(-c4ccccc4)c23)cc1 returned Calb biofilm kill inactive, Hck Nef HTS inactive, p47phox inh inactive, Arbovirus anti inactive, WT yeast gro inh 79 and RAM network inh inactive.
Screening O=C(O)c1ccc(COc2ccc3ccccc3c2/C=C2/NC(=O)N(Cc3ccc(F)cc3)C2=O)cc1 returned Calb biofilm kill inactive, Hck Nef HTS inactive, p47phox inh inactive, Arbovirus anti 48, WT yeast gro inh inactive and RAM network inh inactive.
For FC(F)(F)c1nnc2ccc(N3CCOCC3)nn12 the results were Hck Nef HTS inactive, p47phox inh inactive, Arbovirus anti inactive, WT yeast gro inh inactive and RAM network inh inactive.
`CC1(C(=O)OCC(=O)Nc2ccc(C(N)=O)cc2)CC1(Cl)Cl` (centres undefined) gave Calb biofilm kill inactive, Hck Nef HTS inactive, p47phox inh inactive, Arbovirus anti inactive, WT yeast gro inh inactive and RAM network inh inactive.
NC(=O)c1ccc(NC(=O)CCCN2C(=O)c3ccccc3C2=O)cc1 was read as Hck Nef HTS inactive, p47phox inh inactive, Arbovirus anti inactive, WT yeast gro inh 63 and RAM network inh inactive.
`NC(=O)c1cc(N)ccc1N1CCCCC1` gave Calb biofilm kill inactive, Hck Nef HTS inactive, p47phox inh inactive, Arbovirus anti inactive, WT yeast gro inh inactive and RAM network inh inactive.
`COc1cc(OC)c2ccc(=O)oc2c1C(CCN1CCN(c2ccccc2)CC1)c1ccc(N(C)C)cc1` (centres undefined) gave Calb biofilm kill inactive, Hck Nef HTS inactive and p47phox inh 93.9.
For Cc1ccc(C(C)C)c(OCc2n[nH]c(=S)o2)c1 the results were Calb biofilm kill inactive, Hck Nef HTS inactive, p47phox inh inactive, Arbovirus anti inactive, WT yeast gro inh inactive and RAM network inh inactive.
`CCS(=O)(=O)c1ccc(C(=O)NC2CC2)c(Cl)c1Cl` gave Calb biofilm kill inactive, Hck Nef HTS inactive, p47phox inh inactive, Arbovirus anti inactive, WT yeast gro inh inactive and RAM network inh inactive.
For O=[N+]([O-])c1cccc(-c2cc(C(F)(F)F)n3nc(-c4ccccc4)cc3n2)c1 the results were Calb biofilm kill inactive, Hck Nef HTS inactive and p47phox inh inactive.
